ABHD4 inh – inhibitors of mouse ABHD4; purified mABHD4, FP-Rh probe fluorescence polarization; inhibition, % at 8.92 µM; 0.54% of 370,000 active; AID 720543;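 active = inhibition exceeding the mean over every tested compound plus 3 SD, cut at about 30% in these data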
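Test system: mABHD4 protein; Read-out basis: % inhibition; Incubation: 45 min + 60 min at 25 °C; Repeats: single replicate; Technique: fluorescence polarization with parallel and perpendicular emission, 525/598 nm; Compound: 8.92 µM, single dose; Benchmarks: full inhibition S159A mutant plus DMSO, zero as sample-well median.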
Tn7 DDE FP – disrupts Tn7 cyclic peptide binding to fibrin D-Dimer-E complex; FP displacement of FITC-Tn7 peptide from fibrin DD(E); 0% = median of compound wells per plate; inhibition, % at 8.3 µM; P02675; 0.13% of 370,000 active; AID 720508;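 active = inhibition above the mean of compounds falling within the control limits plus 3 SD of them, cut at about 14% in these data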
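System: human fibrin DD(E); quantity: Fibrin-DD(E) at 2 µM final; also added: fluorescent Tn7 probe at 0.1 µM; compound dosing: single nominal test concentration of 8.3 µM per compound; schedule: 10 min preincubation, 3 h with tracer, room temperature; detection: fluorescence polarization of the labelled Tn7 tracer; repeats: one replicate per compound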
SIAE primary – human SIAE inhibition, primary screen | Q9HAT2 | SIAE FP-Rh probe binding, fluorescence polarization | inhibition, % at 9.66 µM | 0.69% of 370,000 active;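 active = inhibition above a cutoff: mean of compounds within the control limits plus 3 SD of those, cut at about 17% in these data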
HTRA1 inhibitor – inhibitors of human serine peptidase HTRA1; recombinant HTRA1, FP-rhodamine activity-based probe, fluorescence polarization; inhibition, % at 5.96 µM; AID 504803; 0.5% of 340,000 active; Q92743; in the data active = inhibition above about 36%
Target sequence (Q92743 whole entry, looked up): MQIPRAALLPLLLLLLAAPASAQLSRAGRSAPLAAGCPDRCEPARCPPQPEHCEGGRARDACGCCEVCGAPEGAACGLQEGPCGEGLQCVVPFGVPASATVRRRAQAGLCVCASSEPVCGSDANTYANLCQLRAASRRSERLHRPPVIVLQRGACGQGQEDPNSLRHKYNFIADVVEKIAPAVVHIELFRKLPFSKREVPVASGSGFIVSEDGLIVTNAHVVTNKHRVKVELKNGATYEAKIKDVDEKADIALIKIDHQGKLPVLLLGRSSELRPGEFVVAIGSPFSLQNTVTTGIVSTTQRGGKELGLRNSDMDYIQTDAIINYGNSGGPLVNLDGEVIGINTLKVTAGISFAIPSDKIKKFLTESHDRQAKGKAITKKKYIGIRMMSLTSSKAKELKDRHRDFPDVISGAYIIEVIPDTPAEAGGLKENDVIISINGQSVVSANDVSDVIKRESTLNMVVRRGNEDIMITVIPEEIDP
Tn6 DDE FP – inhibitors of Tn6 peptide binding to human fibrin DD(E); P02675; Fibrin DD(E) TRITC-Tn6 fluorescence polarization displacement; inhibition, % at 8.3 µM; 0.21% of 370,000 active; AID 720509;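 active = inhibition above a per-campaign cutoff: mean of compounds within control limits plus 3 SD, cut at about 15% in these data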
TCR CD3 inh – blocks the human TCR-CD3 interaction. TAMRA-labeled TCR probe fluorescence, biochemical. inhibition, % at 9.4 µM. 0.37% of 360,000 active. AID 651800; in the data active = inhibition above about 19%;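 also: recombinant mutant TCR 2C K166C tagged with TAMRA read by polarization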
SIAE confirm – confirmation of human SIAE inhibitors. shares compounds with SIAE primary. SIAE FP-Rh activity-based probe, fluorescence polarization. inhibition, % at 9.66 µM. 13% of 2,300 active. AID 1117263;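 active = mean inhibition of the replicates above the hit cutoff set in the primary screen, cut at about 17% in these data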;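 also: inhibitors lower polarization as more probe stays unbound to SIAE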
Of the large screens only hits and unclear results are named; the others gave an inactive call (follow-up assays come after a bar, where shown). Shown are actives, neighbours in structure and some others; about 1.8% of the full set was active somewhere.

Cc1ccc(-c2nc(Nc3ccc(N4CCOCC4)cc3)c3ccccc3n2)cc1	SIAE primary 20.8 (no result: HTRA1 inhibitor) | SIAE confirm inactive
CCCC(=O)N1CCC[C@]2(CC[C@H](CCC#N)O2)C1	none (no result: HTRA1 inhibitor, TCR CD3 inh)
CCCCN1CN2CCc3ccccc3C2CS1(=O)=O (stereo not drawn)	none (no result: HTRA1 inhibitor, TCR CD3 inh)
Cc1noc(C)c1COC(=O)c1csc2c1CCC(C)C2 (stereo not drawn)	SIAE primary 20 | SIAE confirm inactive
COc1ccc2oc(=O)c(C(=O)NCc3ccc(F)cc3)cc2c1	SIAE primary 62 | SIAE confirm inactive
COc1ccc(NC(=O)N(C)C[C@@H]2OCc3cnnn3CCCC(=O)N([C@@H](C)CO)C[C@H]2C)c(OC)c1	none
CCCOn1nnnc1-c1ccccc1	SIAE primary 18.4 | SIAE confirm inactive
O=C(O)c1ccc(S(=O)(=O)NC2CCCc3ccccc32)cc1 (stereo not drawn)	none
CCOC(=O)C(NC(=O)Nc1ncccn1)(Oc1ccccc1)C(F)(F)F (stereo not drawn)	SIAE primary 24 | SIAE confirm inactive
CN(C)c1nc2c(N)ncnc2n1[C@H]1O[C@@H](CO)[C@H](O)[C@@H]1O	SIAE primary 22 | SIAE confirm inactive
COc1ccc(-c2ccc(/C=C(\NC(=O)c3ccccc3)C(=O)N3CCOCC3)o2)cc1	SIAE primary 17 | SIAE confirm inactive
Cc1c(C(=O)N2CCCCC2)c(S(=O)(=O)N(C)Cc2ccccc2)c(C)n1C	SIAE primary 22.9 | SIAE confirm inactive
O=C(O)CSc1c2c(nc3cc(C(=O)N4CCOCC4)ccc13)CCCC2	SIAE primary 27 | SIAE confirm inactive
COc1cccc(N2CCN(c3ncnc4c3[nH]c3ccc(F)cc34)CC2C)c1 (stereo not drawn)	SIAE primary 19 | SIAE confirm inactive
COC(=O)C[C@H]1CC[C@@H]2[C@@H](COc3ccc(NC(=O)Nc4cccc(C)c4)cc3C(=O)N2C)O1	none (no result: HTRA1 inhibitor, TCR CD3 inh)
COc1ccc(OC)c2c1C(=O)c1ccccc1C2=O	SIAE primary 23.6 (no result: HTRA1 inhibitor) | SIAE confirm inactive
COc1ccc(N2CCC(CNC(=S)Nc3c(C)cc(C)cc3C)C2)cc1 (stereo not drawn)	SIAE primary 18 | SIAE confirm inactive
O=C(NC(=S)N1CCOCC1)c1cn(-c2ccccc2)nc1-c1ccc(F)cc1	SIAE primary 28.1 | SIAE confirm inactive
CCOc1ccc(-n2c(SC/C=C/c3ccccc3)nnc2-c2cccs2)cc1	none (no result: HTRA1 inhibitor, TCR CD3 inh)
COc1ccc(N=C2SC(C(=O)O)CC(=O)N2Cc2ccc(OC)c(OC)c2)cc1 (stereo not drawn)	SIAE primary 80.1 | SIAE confirm inactive
Cn1nnnc1SCC(=O)Nc1ccc(C(=O)N2CCN(Cc3ccccc3F)CC2)cc1	SIAE primary 17.7 | SIAE confirm inactive
O=C(OCc1cn(Cc2ccc(F)c(F)c2)nn1)N1CCOCC1	none (no result: HTRA1 inhibitor, TCR CD3 inh)
S=C1NCCOc2ccccc21	none (no result: HTRA1 inhibitor)
COc1cc2[nH]c3c(Cl)ncnc3c2cc1OC	none
O=C(CSc1nnc(SCc2ccccc2Cl)s1)N/N=C/c1c[nH]c2ccccc12	SIAE primary 28.4 | SIAE confirm inactive
COc1ccc(NC(=S)c2ccc(N(C)C)cc2)cc1	none
CCc1ccc(NC(=O)C(C)Sc2nnc(CN3CCCC3)o2)cc1 (stereo not drawn)	SIAE primary 19 | SIAE confirm inactive
O=C(Cc1csc(NC(=O)c2ccccc2)n1)NO	SIAE primary 22.2 | SIAE confirm inactive
COc1ccc(NC(=S)NNC(=O)c2cccs2)cc1	SIAE primary 18 | SIAE confirm inactive
CN1OC[C@@H]2CN(C(=O)c3ccc([N+](=O)[O-])cc3)[C@H](c3ccccc3Br)C[C@@H]21	none (no result: HTRA1 inhibitor)
O=C(NCc1ccccc1)N1CCN(Cc2nc3ccccc3c(=O)[nH]2)CC1	none (no result: HTRA1 inhibitor, TCR CD3 inh)
COc1cc(CNc2cc(C)ccc2C)cc(OC)c1OC	SIAE primary 24.4 | SIAE confirm inactive
COc1cc(NC(=O)c2cccs2)c(OC)cc1NC(=O)c1cccs1	none (no result: ABHD4 inh, Tn7 DDE FP, SIAE primary, Tn6 DDE FP, TCR CD3 inh)
CCCOc1ccc(C(=O)N/N=C/c2c[nH]c3ccc(Br)cc23)cc1	SIAE primary 19 | SIAE confirm inactive
COc1ccc(-c2cc(-c3nnc(SCC(=O)Nc4ccc(OCc5ccccc5)cc4)n3N)[nH]n2)cc1	none (no result: HTRA1 inhibitor, TCR CD3 inh)
CSc1ccc(/C=C/C(=O)c2ccc(NC(=O)C(C)C)cc2)cc1	none
COC(CNC(=O)[C@H](Cc1c[nH]c2ccccc12)NC1(C(=O)NC(c2ccccc2)c2ccccc2)CCCCC1)OC	none (no result: HTRA1 inhibitor, TCR CD3 inh)
CCN1/C(=C/C=C/c2sc3ccccc3[n+]2CC)Sc2ccccc21	none (no result: ABHD4 inh, Tn7 DDE FP, SIAE primary, Tn6 DDE FP, TCR CD3 inh)
Nc1ncnc2c1ncn2[C@@H]1O[C@H](C(=O)N[C@@H](CO)Cc2ccccc2)[C@@H](O)[C@H]1O	SIAE primary 25 (no result: HTRA1 inhibitor) | SIAE confirm 25
Oc1c(Br)cc(Br)cc1C=Nc1cccc2ncccc12	SIAE primary 21.9 | SIAE confirm inactive
Cc1ccc(C)c(Cn2cnc3c(cnn3C(C)(C)C)c2=O)c1	SIAE primary 21.8 | SIAE confirm inactive
CC(=O)N1CCCN(S(=O)(=O)c2ccc3c(c2)c(=O)n(C)c(=O)n3C)CC1	none (no result: HTRA1 inhibitor, TCR CD3 inh)
COc1ccc(C2=CC(=O)N(Nc3ccccc3)C2=O)cc1	none (no result: HTRA1 inhibitor)
Cc1c(C(=O)N2CCCCC2)c(S(=O)(=O)N(C)Cc2ccco2)c(C)n1C	none
N#Cc1cccc(NC(=O)OCCN2C(=O)CCC23CCC(c2ccc(Cl)cc2)CC3)c1 (stereo not drawn)	none (no result: HTRA1 inhibitor, TCR CD3 inh)
O=C(OCc1cn(Cc2ccc(F)c(F)c2)nn1)N1CCCC1	none (no result: HTRA1 inhibitor, TCR CD3 inh)
Cc1ccn2cc(-c3ccc(Br)cc3)nc2c1	SIAE primary 17 | SIAE confirm inactive
COc1cc2[nH]c3c(N4CCN(c5ccc(Cl)cc5)CC4)ncnc3c2cc1OC	SIAE primary 30 | SIAE confirm 25
CCNCc1ccccc1OCc1ccccc1	none
Cn1c(=O)c2cc(NC(=S)NC3CC3)ccc2n1Cc1ccc(F)cc1	SIAE primary 18 (no result: HTRA1 inhibitor) | SIAE confirm inactive
